According to ChEMBL document CHEMBL3739406, “Trisubstituted Thieno[3,2-b]pyrrole 5-Carboxamides as Potent Inhibitors of Alphaviruses” (J Med Chem, 2015):
Activity calls are given as the source filed them. No cut-off for these calls is given here.

Legend:
[1] = Cytotoxicity against HEK293T cells assessed as reduction in cell viability after 24 hrs by cell titer-glo luminescent cell viability assay; assay type: cell-based, HEK-293T; settings: human
Procedure, shortened: (§1)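 HEK 293T cells, 3 × 10⁴/well, seeded overnight, then exposed 24 h to compound (0.01–100 μM, triplicate) in DMEM pH 6.8 with 10% FBS. Viability read by CellTiter-Glo luminescence. Normalized to untreated (100%) and medium blank (0%); CC50 by five-parameter curve fit.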

Chikungunya virus [2] = assay: Antiviral activity against wild type Chikungunya virus IMT infected in HEK293T cells assessed as reduction of viral nsP1 gene expression measured at 24 hrs postinfection by qRT-PCR method; assay type: functional, cell-based; settings: HEK-293T
Chikungunya virus [3] = assay: Antiviral activity against wild type Chikungunya virus IMT infected in HEK293T cells assessed as inhibition of E2 protein expression measured at 24 hrs postinfection by Western blot method; assay type: functional, cell-based; settings: HEK-293T
Chikungunya virus [4] = assay: Antiviral activity against wild type Chikungunya virus IMT infected in HEK293T cells assessed as inhibition of capsid protein expression measured at 24 hrs postinfection by Western blot method; assay type: functional, cell-based; settings: HEK-293T
HEK293 = assay: Toxicity in HEK293T cells infected with Chikungunya virus IMT assessed as reduction in beta-actin protein expression at 0.1 to 5 uM measured at 24 hrs postinfection by Western blot method; assay type: cell-based; settings: human, hek293, 24 h
Chikungunya virus [5] = assay: Antiviral activity against Chikungunya virus infected in HEK293T cells assessed as reduction of infectivity measured at 24 hrs postinfection by gaussia luciferase reporter gene assay; assay type: functional, cell-based; settings: HEK-293T
Chikungunya virus [6] = assay: Antiviral activity against wild type Chikungunya virus IMT infected in HEK293T cells assessed as inhibition of infectivity at 5 uM measured at 24 hrs postinfection by FITC/DAPI staining based array scan VTI HCS reader analysis; assay type: functional; settings: HEK-293T
Chikungunya virus [7] = assay: Antiviral activity against wild type Chikungunya virus IMT infected in HEK293T cells assessed as reduction of viral E1 gene expression measured at 24 hrs postinfection by qRT-PCR method; assay type: functional, cell-based; settings: HEK-293T
Chikungunya virus [8] = assay: Antiviral activity against wild type Chikungunya virus IMT infected in HEK293T cells assessed as inhibition of nsP1 protein expression measured at 24 hrs postinfection by Western blot method; assay type: functional, cell-based; settings: HEK-293T
Chikungunya virus [9] = assay: Antiviral activity against wild type Chikungunya virus IMT infected in HEK293T cells assessed as inhibition of nsP3 protein expression measured at 24 hrs postinfection by Western blot method; assay type: functional, cell-based; settings: HEK-293T
[10] = Cytotoxicity against HEK293T cells assessed as cell viability at antiviral EC50 after 24 hrs by cell titer-glo luminescent cell viability assay; assay type: cell-based, HEK-293T; settings: human, read-out: Activity; procedure, shortened: as §1
Chikungunya virus [11] = assay: Antiviral activity against wild type Chikungunya virus IMT infected in HEK293T cells assessed as inhibition of infectivity measured at 24 hrs postinfection by FITC/DAPI staining based array scan VTI HCS reader analysis; assay type: functional, cell-based; settings: HEK-293T
[12] = Selectivity index, ratio of CC50 for HEK293T cells to EC50 for Chikungunya virus infected in HEK293T cells; assay type: toxicity, cell-based, HEK-293T; settings: human, read-out: Ratio CC50/EC50
Chikungunya virus [13] = assay: Antiviral activity against wild type Chikungunya virus IMT infected in HEK293T cells assessed as inhibition of nsP1 protein expression at 5 uM measured at 24 hrs postinfection by Western blot method; assay type: functional, cell-based; settings: HEK-293T
Chikungunya virus [14] = assay: Antiviral activity against wild type Chikungunya virus IMT infected in HEK293T cells assessed as inhibition of E2 protein expression at 5 uM measured at 24 hrs postinfection by Western blot method; assay type: functional, cell-based; settings: HEK-293T
Chikungunya virus [15] = assay: Antiviral activity against wild type Chikungunya virus IMT infected in HEK293T cells assessed as inhibition of nsP3 protein expression at 5 uM measured at 24 hrs postinfection by Western blot method; assay type: functional, cell-based; settings: HEK-293T
Chikungunya virus [16] = assay: Antiviral activity against wild type Chikungunya virus IMT infected in HEK293T cells assessed as inhibition of viral capsid protein at 5 uM measured at 24 hrs postinfection by Western blot method; assay type: functional, cell-based; settings: HEK-293T
Onyong-nyong virus = assay: Antiviral activity against O'nyong-nyong virus infected in HEK293T cells assessed as inhibition of infectivity measured at 24 hrs postinfection by FITC/DAPI staining based array scan VTI HCS reader analysis; assay type: functional, cell-based; settings: HEK-293T
Sindbis virus = assay: Antiviral activity against wild type Sindbis virus infected in HEK293T cells assessed as inhibition of infectivity measured at 24 hrs postinfection by FITC/DAPI staining based array scan VTI HCS reader analysis; assay type: functional, organism-based; settings: HEK-293T
Chikungunya virus [17] = assay: Antiviral activity against wild type Chikungunya virus IMT infected in HEK293T cells assessed as reduction of viral nsP1 gene expression at 2.5 uM measured at 24 hrs postinfection by qRT-PCR method relative to control; assay type: functional, HEK-293T
Chikungunya virus [18] = assay: Antiviral activity against wild type Chikungunya virus IMT infected in HEK293T cells assessed as reduction of viral E1 gene expression at 2.5 uM measured at 24 hrs postinfection by qRT-PCR method relative to control; assay type: functional, HEK-293T

Structure (SMILES) | CC50 at 24 h [1] | EC50 (Chikungunya virus [5]) | viability at 24 h [10] | EC50 (Chikungunya virus [11]) | inhibition (Chikungunya virus [11]) | selectivity ratio [12] | further results
CCCNC(=O)C1CCN(C(=O)c2cc3sc(CO)cc3n2Cc2ccc(OC)cc2)CC1 | 15.5 µM | 4.33 µM | > 80% | 2.39 µM | Dose-dependent effect | 3.6 | Activity (Chikungunya virus [2]): Dose-dependent effect; inhibition (Chikungunya virus [3]): Dose-dependent effect; inhibition (Chikungunya virus [4]): Dose-dependent effect; Activity (HEK293): Non-toxic; inhibition at 5 µM (Chikungunya virus [6]): 60%; Activity (Chikungunya virus [7]): Dose-dependent effect; inhibition (Chikungunya virus [8]): Dose-dependent effect; inhibition (Chikungunya virus [9]): Dose-dependent effect
CCCNC(=O)C1CCN(C(=O)c2cc3sc(CNC(C)c4ccccc4)cc3n2Cc2ccc(OC)cc2)CC1 (stereo not drawn) | 33.9 µM | 8.44 µM | > 80% | 13.5 µM | Dose-dependent effect | 4 | 
NC(=O)c1ncn([C@@H]2O[C@H](CO)[C@@H](O)[C@H]2O)n1 [RIBAVIRIN] |  | 13.1 µM | > 80% | 20 µM | Dose-dependent effect |  | inhibition (Chikungunya virus [13]): inactive; inhibition (Chikungunya virus [14]): inactive; inhibition (Chikungunya virus [15]): inactive; inhibition at 5 µM (Chikungunya virus [6]): 10%; inhibition (Chikungunya virus [16]): inactive; EC50 (Onyong-nyong virus): 18.4 µM; EC50 (Sindbis virus): 5.12 µM
COc1ccc(Cn2c(C(=O)N3CCN(Cc4ccccc4)CC3)cc3sc(C(C)=O)cc32)cc1 | > 100 µM | 17 µM | > 80% |  |  | > 5.9 | 
COc1ccc(Cn2c(C(=O)N3CCN(Cc4ccccc4)CC3)cc3sc(CNC(C)c4ccccc4)cc32)cc1 (stereo not drawn) | > 100 µM | 9.44 µM | > 80% | 25.5 µM | Dose-dependent effect | > 11 | 
CCCNCc1cc2c(cc(C(=O)N3CCC(C(=O)NCCC)CC3)n2Cc2ccc(OC)cc2)s1 | > 100 µM | 40 µM | > 80% |  |  | > 2.5 | 
CCCNC(=O)C1CCN(C(=O)c2cc3sc(-c4ccccc4)cc3n2Cc2ccc(OC)cc2)CC1 | > 100 µM | 3.85 µM | > 80% | 3.08 µM | Dose-dependent effect | > 26 | 
CCCNC(=O)C1CCN(C(=O)c2cc3sc(C#N)cc3n2Cc2ccc(OC)cc2)CC1 | > 100 µM | 4.9 µM | > 80% | 8.23 µM | Dose-dependent effect | > 20 | 
COc1ccc(Cn2c(C(=O)N3CCC(C(=O)NCCC(C)C)CC3)cc3sccc32)cc1 | 30.9 µM | 11 µM | > 80% |  |  | 2.8 | 
CCCNC(=O)C1CCN(C(=O)c2cc3sccc3n2Cc2ccc(OC)cc2)CC1 | 18.8 µM | 7 µM | > 80% | 6.55 µM | Dose-dependent effect | 2.7 | 
CCCNC(=O)C1CCN(C(=O)c2cc3sc(C)cc3n2Cc2ccc(OC)cc2)CC1 | 36.3 µM | 3.6 µM | > 80% | 3.27 µM | Dose-dependent effect | 10 | 
COc1ccc(Cn2c(C(=O)N3CCNCC3)cc3sccc32)cc1 | > 100 µM | 32.5 µM | > 80% |  |  | > 3.1 | 
CCCNC(=O)C1CCN(C(=O)c2cc3sc(Br)cc3n2Cc2ccc(OC)cc2)CC1 | > 100 µM | 3.1 µM | > 80% | 1.96 µM | Dose-dependent effect | > 32 | Activity (Chikungunya virus [2]): Dose-dependent effect; fold change (FC) (Chikungunya virus [17]): 100; inhibition (Chikungunya virus [3]): Dose-dependent effect; fold change (FC) (Chikungunya virus [18]): 100; inhibition (Chikungunya virus [4]): Dose-dependent effect; Activity (HEK293): Non-toxic; inhibition at 5 µM (Chikungunya virus [6]): 60%; Activity (Chikungunya virus [7]): Dose-dependent effect; inhibition (Chikungunya virus [8]): Dose-dependent effect; EC50 (Onyong-nyong virus): 2.58 µM; EC50 (Sindbis virus): 1.14 µM; inhibition (Chikungunya virus [9]): Dose-dependent effect
CCCNC(=O)C1CCN(C(=O)c2cc3sc(CNCc4ccccc4)cc3n2Cc2ccc(OC)cc2)CC1 | 46.8 µM | 11.2 µM | > 80% |  |  | 4.2 | 
COc1ccc(Cn2c(C(=O)N3CCC(C(=O)NC(C)c4ccccc4)CC3)cc3sccc32)cc1 (stereo not drawn) | > 100 µM | 13 µM | > 80% |  |  | > 7.7 | 
COc1ccc(Cn2c(C(=O)N3CCC(C(=O)NCC4CC4)CC3)cc3sccc32)cc1 | 24.6 µM | 10.4 µM | > 80% |  |  | 2.4 | 
COc1ccc(Cn2c(C(=O)N3CCC(C(=O)NC4CC4)CC3)cc3sccc32)cc1 | 21.4 µM | 7.59 µM | > 80% | 5.59 µM | Dose-dependent effect | 2.8 | 
CCCNC(=O)C1CCN(C(=O)c2c(Br)c3sccc3n2Cc2ccc(OC)cc2)CC1 | 31.6 µM | 7.75 µM | > 80% | 14 µM | Dose-dependent effect | 4.1 | 
CCCCC(=O)C1CCN(C(=O)c2cc3sccc3n2Cc2ccc(OC)cc2)CC1 | 38.9 µM | 13.3 µM | > 80% |  |  | 2.9 | 
COc1ccc(Cn2c(C(=O)N3CCOCC3)cc3sccc32)cc1 | > 100 µM | 79.7 µM | > 80% |  |  | > 1.3 | 
COc1ccc(Cn2c(C(N)=O)cc3sccc32)cc1 | > 100 µM | 36 µM | > 80% |  |  | > 2.8 | 
COc1ccc(Cn2c(C(=O)N3CCC(C(=O)NCc4ccccc4)CC3)cc3sccc32)cc1 | > 100 µM | 12.3 µM | > 80% |  |  | > 8.1 | 
COc1ccc(Cn2c(C(=O)N3CCC(C(=O)NCc4cccc(Br)c4)CC3)cc3sccc32)cc1 | > 100 µM | 10.9 µM | > 80% |  |  | > 9.2 | 
CCCNC(=O)C1CCN(C(=O)c2c(CNC(C)c3ccccc3)c3sccc3n2Cc2ccc(OC)cc2)CC1 (stereo not drawn) | 57.5 µM | 11.9 µM | > 80% |  |  | 4.8 | 
